{"source": "ChEMBL document CHEMBL1153833", "about": "“Effect of dosing and dosing frequency on the efficacy of ceftizoxime and the emergence of ceftizoxime resistance during the early development of murine abscesses caused by Bacteroides fragilis and Enterobacter cloacae mixed infection” (Antimicrob Agents Chemother, 2007)", "key": {"Mus musculus [1]": {"system": "Mus musculus", "experiment": "Unbound Cmax (fCmax) in Bacteroides fragilis ATCC 23745 and Enterobacter cloacae isolate 22491-infected BALB/c mouse mixed infection abscesses model at 100 mg/kg administered as 36 doses every 2 hrs", "type": "ADME, organism-based", "design": "dose 100 mg/kg", "details": "in vivo", "method_in_brief": "(§1)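 Infected mice received 36 doses of 100 mg/kg CZX q2h. Serum CZX measured in duplicate by agar diffusion bioassay against E. coli strain 62. One-compartment open model; unbound values assume 13% protein binding in mouse serum.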"}, "Enterobacter cloacae [2]": {"system": "Enterobacter cloacae", "experiment": "Antimicrobial activity against Enterobacter cloacae isolate 22491 infected BALB/c mouse mixed infection abscesses model co-infected with Bacteroides fragilis ATCC 23745 assessed as increase in resistant bacterial count per abscess at 96 mg/kg/day administered every 4 hrs", "type": "functional", "method_in_brief": "(§2)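 Mixed subcutaneous flank abscesses in female SPF BALB/c mice (10^7 CFU of each strain plus 4 mg autoclaved cecal contents). Drug given subcutaneously, starting 30 min before inoculation, for 24 h. Abscesses homogenized in PBS. Resistant E. cloacae counted on WC agar with 16x MIC (48 h aerobic, 37°C) and total counts on drug-free EM agar. Groups of two mice.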"}, "Enterobacter cloacae [3]": {"system": "Enterobacter cloacae", "experiment": "Antimicrobial activity against Enterobacter cloacae isolate 22491 infected BALB/c mouse mixed infection abscesses model co-infected with Bacteroides fragilis ATCC 23745 assessed as increase in resistant bacterial count per abscess at 96 mg/kg/day administered every 2 hrs", "type": "functional", "method_in_brief": "as §2"}, "Mus musculus [4]": {"system": "Mus musculus", "experiment": "Unbound Cmax (fCmax) in Bacteroides fragilis ATCC 23745 and Enterobacter cloacae isolate 22491-infected BALB/c mouse mixed infection abscesses model at 100 mg/kg administered as single dose", "type": "ADME, organism-based", "design": "dose 100 mg/kg", "details": "in vivo", "method_in_brief": "(§3)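 Single s.c. dose of 100 mg/kg CZX in groups of three infected mice, 4 days after inoculation. Orbital blood taken at 10-360 min. Serum CZX measured in duplicate by agar diffusion bioassay against E. coli strain 62. One-compartment open model; unbound values assume 13% serum protein binding.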"}, "Enterobacter cloacae [5]": {"system": "Enterobacter cloacae", "experiment": "Antimicrobial activity against Enterobacter cloacae isolate 22491 infected BALB/c mouse mixed infection abscesses model co-infected with Bacteroides fragilis ATCC 23745 assessed as increase in resistant bacterial count per abscess at 6 mg/kg/day administered every 4 hrs", "type": "functional", "method_in_brief": "as §2"}, "Enterobacter cloacae [6]": {"system": "Enterobacter cloacae", "experiment": "Antimicrobial activity against Enterobacter cloacae isolate 22491 infected BALB/c mouse mixed infection abscesses model co-infected with Bacteroides fragilis ATCC 23745 assessed as increase in resistant bacterial count per abscess at 6 mg/kg/day administered every 2 hrs", "type": "functional", "method_in_brief": "as §2"}, "Bacteroides fragilis [7]": {"system": "Bacteroides fragilis", "experiment": "Antimicrobial activity against Bacteroides fragilis ATCC 23745 infected BALB/c mouse mixed infection abscesses model co-infected with Enterobacter cloacae isolate 22491 assessed as reduction in bacterial load per abscess at 1536 mg/kg/day administered every 8 hrs", "type": "functional", "method_in_brief": "(§4)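 Female BALB/c mice (12-18 wk) injected s.c. on both flanks with 10^7 CFU each of B. fragilis and E. cloacae plus 4 mg autoclaved cecal contents. CZX was given s.c. from 30 min before inoculation for 24 h, two mice per group. Abscesses were homogenized in PBS and plated in duplicate: E. cloacae on EM agar (aerobic, 24 h), B. fragilis on WC agar with gentamicin (anaerobic, 48 h). Result is mean log10 CFU/abscess of four abscesses ± SEM versus untreated; threshold 1.7 log10.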"}, "[8]": {"experiment": "fT>MIC in Enterobacter cloacae isolate 22491-infected BALB/c mouse at 100 mg/kg", "type": "functional"}, "Enterobacter cloacae [9]": {"system": "Enterobacter cloacae", "experiment": "Antimicrobial activity against Enterobacter cloacae isolate 22491 infected BALB/c mouse mixed infection abscesses model co-infected with Bacteroides fragilis ATCC 23745 assessed as increase in resistant bacterial count per abscess at 24 mg/kg/day administered every 2 hrs", "type": "functional", "method_in_brief": "as §2"}, "Bacteroides fragilis [10]": {"system": "Bacteroides fragilis", "experiment": "Antimicrobial activity against Bacteroides fragilis ATCC 23745 infected BALB/c mouse mixed infection abscesses model co-infected with Enterobacter cloacae isolate 22491 assessed as bacterial killing at 96 mg/kg/day administered every 4 hrs", "type": "functional, organism-based", "method_in_brief": "as §4"}, "[11]": {"experiment": "Half life in Bacteroides fragilis ATCC 23745 and Enterobacter cloacae isolate 22491-infected BALB/c mouse mixed infection abscesses model at 100 mg/kg administered as single dose", "type": "ADME, organism-based", "design": "dose 100 mg/kg", "details": "in vivo", "method_in_brief": "as §3"}, "Bacteroides fragilis [12]": {"system": "Bacteroides fragilis", "experiment": "Antimicrobial activity against Bacteroides fragilis ATCC 23745 infected BALB/c mouse mixed infection abscesses model co-infected with Enterobacter cloacae isolate 22491 assessed as bacterial killing at 6 mg/kg/day administered every 2 hrs", "type": "functional, organism-based", "method_in_brief": "as §4"}, "[13]": {"experiment": "Ratio of fAUC to MIC in Enterobacter cloacae isolate 22491 infected BALB/c mouse mixed infection abscesses model co-infected with Bacteroides fragilis ATCC 23745", "type": "functional"}, "Enterobacter cloacae [14]": {"system": "Enterobacter cloacae", "experiment": "Antimicrobial activity against Enterobacter cloacae isolate 22491 infected BALB/c mouse mixed infection abscesses model co-infected with Bacteroides fragilis ATCC 23745 assessed as bacterial killing at 6 mg/kg/day administered every 2 hrs", "type": "functional, organism-based", "method_in_brief": "as §4"}, "Enterobacter cloacae [15]": {"system": "Enterobacter cloacae", "experiment": "Antimicrobial activity against Enterobacter cloacae isolate 22491 infected BALB/c mouse mixed infection abscesses model co-infected with Bacteroides fragilis ATCC 23745 assessed as increase in resistant bacterial count per abscess at 24 mg/kg/day administered every 4 hrs", "type": "functional", "method_in_brief": "as §2"}, "Enterobacter cloacae [16]": {"system": "Enterobacter cloacae", "experiment": "Antimicrobial activity against Enterobacter cloacae isolate 22491", "type": "functional"}, "Enterobacter cloacae [17]": {"system": "Enterobacter cloacae", "experiment": "Antimicrobial activity against Enterobacter cloacae isolate 22491 assessed as mutation prevention concentration", "type": "functional", "method_in_brief": "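Overnight culture concentrated to 10^10 CFU/ml by centrifugation. 1 ml spread over five agar plates containing drug, first at twofold dilutions, then at linear increments. Plates read after 18 h at 37°C. MPC taken as the lowest concentration giving no colonies from 10^10 bacteria. Colonies from the highest concentration were subcultured drug-free to check mutant stability.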"}, "Enterobacter cloacae [18]": {"system": "Enterobacter cloacae", "experiment": "Antimicrobial activity against Enterobacter cloacae isolate 22491 infected BALB/c mouse mixed infection abscesses model co-infected with Bacteroides fragilis ATCC 23745 assessed as bacterial killing at 24 mg/kg/day administered every 4 hrs", "type": "functional, organism-based", "method_in_brief": "as §4"}, "Enterobacter cloacae [19]": {"system": "Enterobacter cloacae", "experiment": "Antimicrobial activity against Enterobacter cloacae isolate 22491 infected BALB/c mouse mixed infection abscesses model co-infected with Bacteroides fragilis ATCC 23745 assessed as reduction in bacterial load per abscess at 384 mg/kg/day administered every 8 hrs", "type": "functional", "method_in_brief": "as §4"}, "Bacteroides fragilis [20]": {"system": "Bacteroides fragilis", "experiment": "Antimicrobial activity against Bacteroides fragilis ATCC 23745 infected BALB/c mouse mixed infection abscesses model co-infected with Enterobacter cloacae isolate 22491 assessed as reduction in bacterial load per abscess at 384 mg/kg/day administered every 8 hrs", "type": "functional", "method_in_brief": "as §4"}, "Enterobacter cloacae [21]": {"system": "Enterobacter cloacae", "experiment": "Antimicrobial activity against Enterobacter cloacae isolate 22491 infected BALB/c mouse mixed infection abscesses model co-infected with Bacteroides fragilis ATCC 23745 assessed as bacterial killing at 96 mg/kg/day administered every 4 hrs", "type": "functional, organism-based", "method_in_brief": "as §4"}, "Bacteroides fragilis [22]": {"system": "Bacteroides fragilis", "experiment": "Antimicrobial activity against Bacteroides fragilis ATCC 23745 infected BALB/c mouse mixed infection abscesses model co-infected with Enterobacter cloacae isolate 22491 assessed as bacterial killing at 24 mg/kg/day administered every 4 hrs", "type": "functional, organism-based", "method_in_brief": "as §4"}, "Bacteroides fragilis [23]": {"system": "Bacteroides fragilis", "experiment": "Antimicrobial activity against Bacteroides fragilis ATCC 23745 infected BALB/c mouse mixed infection abscesses model co-infected with Enterobacter cloacae isolate 22491 assessed as inhibition of emergence of resistance mutation", "type": "functional, organism-based", "method_in_brief": "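Female SPF BALB/c mice (12–18 weeks, 20–25 g) injected subcutaneously on both flanks with 10^7 CFU B. fragilis, 10^7 CFU E. cloacae and 4 mg ACC. Drug given subcutaneously at 6–1,536 mg/kg/day, q2h–q8h, beginning 30 min before inoculation, for 24 h. B. fragilis mutants counted on WC agar with 16x MIC plus 100 mg/liter gentamicin, 72 h anaerobic, 37°C.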"}, "[24]": {"experiment": "Half life in Bacteroides fragilis ATCC 23745 and Enterobacter cloacae isolate 22491-infected BALB/c mouse mixed infection abscesses model at 100 mg/kg administered as 36 doses every 2 hrs", "type": "ADME, organism-based", "design": "dose 100 mg/kg", "details": "in vivo", "method_in_brief": "as §1"}, "Enterobacter cloacae [25]": {"system": "Enterobacter cloacae", "experiment": "Antimicrobial activity against Enterobacter cloacae isolate 22491 infected BALB/c mouse mixed infection abscesses model co-infected with Bacteroides fragilis ATCC 23745 assessed as reduction in bacterial load per abscess at 1536 mg/kg/day administered every 8 hrs", "type": "functional", "method_in_brief": "as §4"}, "Bacteroides fragilis [26]": {"system": "Bacteroides fragilis", "experiment": "Antimicrobial activity against Bacteroides fragilis ATCC 23745", "type": "functional"}}, "note": "Activity calls are given as the source filed them."}
{"smiles": "CO/N=C(\\C(=O)N[C@@H]1C(=O)N2C(C(=O)O)=CCS[C@H]12)c1csc(N)n1", "note": "[CEFTIZOXIME]", "values": [{"measurement": "Cmax_unbound", "setting": "Mus musculus [1]", "value": 0.6, "unit": "mg/L"}, {"measurement": "log10cfu", "setting": "Enterobacter cloacae [2]", "value": 2}, {"measurement": "log10cfu", "setting": "Enterobacter cloacae [3]", "value": 3.8}, {"measurement": "Cmax_unbound", "setting": "Mus musculus [4]", "value": 0.6, "unit": "mg/L"}, {"measurement": "log10cfu", "setting": "Enterobacter cloacae [5]", "value": 2}, {"measurement": "log10cfu", "setting": "Enterobacter cloacae [6]", "value": 3.8}, {"measurement": "log10cfu", "setting": "Bacteroides fragilis [7]", "value": ">=5"}, {"measurement": "T>MIC", "setting": "[8]", "value": 9, "unit": "%"}, {"measurement": "log10cfu", "setting": "Enterobacter cloacae [9]", "value": 3.8}, {"measurement": "Activity", "setting": "Bacteroides fragilis [10]", "value": "inactive"}, {"measurement": "half-life", "setting": "[11]", "value": 13.8, "unit": "min"}, {"measurement": "Activity", "setting": "Bacteroides fragilis [12]", "value": "inactive"}, {"measurement": "Ratio", "setting": "[13]", "value": 1000}, {"measurement": "Activity", "setting": "Enterobacter cloacae [14]", "value": "inactive"}, {"measurement": "log10cfu", "setting": "Enterobacter cloacae [15]", "value": 2}, {"measurement": "MIC", "setting": "Enterobacter cloacae [16]", "value": 0.25, "unit": "µg/mL"}, {"measurement": "MIC99", "setting": "Enterobacter cloacae [16]", "value": 0.125, "unit": "µg/mL"}, {"measurement": "MPC", "setting": "Enterobacter cloacae [17]", "value": 384, "unit": "µg/mL"}, {"measurement": "Activity", "setting": "Enterobacter cloacae [18]", "value": "inactive"}, {"measurement": "log10cfu", "setting": "Enterobacter cloacae [19]", "value": ">=5"}, {"measurement": "log10cfu", "setting": "Bacteroides fragilis [20]", "value": ">=5"}, {"measurement": "Activity", "setting": "Enterobacter cloacae [21]", "value": "inactive"}, {"measurement": "Activity", "setting": "Bacteroides fragilis [22]", "value": "inactive"}, {"measurement": "Activity", "setting": "Bacteroides fragilis [23]", "value": "Active"}, {"measurement": "half-life", "setting": "[24]", "value": 13.2, "unit": "min"}, {"measurement": "log10cfu", "setting": "Enterobacter cloacae [25]", "value": ">=5"}, {"measurement": "MIC", "setting": "Bacteroides fragilis [26]", "value": 1, "unit": "µg/mL"}]}
